Laboratory results: ChEMBL document CHEMBL3232897, “Synthesis, antiproliferative and antibacterial activity of new amides of salinomycin” (Bioorg Med Chem Lett, 2014)
In brackets after ≈: the same amount, converted by molar mass. Activity calls are given as the source filed them. The rule behind the calls is not given here.

Key:
[1] = system: LoVo; assay: Selectivity index, ratio of IC50 for mouse BALB/3T3 cells to IC50 for human LoVo cells; format: functional
Summary of the method: (§1)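 Selectivity index is the IC50 in normal murine embryonic fibroblasts (BALB/3T3) divided by the IC50 in the respective cancer line (HL-60, HL-60/vinc, LoVo or LoVo/DX). Each IC50 is the concentration giving 50% growth inhibition. SI >1.0 is taken as favourable.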

[2] = system: Staphylococcus epidermidis; assay: Antibacterial activity against methicillin-resistant Staphylococcus epidermidis 459/11; format: functional
Summary of the method: (§2)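 In vitro antibacterial test on Staphylococcus strains, including MRSE clinical isolates. Read-outs were growth inhibition zone (mm) and MIC (µg/ml). Ciprofloxacin was the reference antibiotic.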

[3] = system: HL-60; assay: Selectivity index, ratio of IC50 for mouse BALB/3T3 cells to IC50 for human HL60 cells; format: functional; summary of the method: as §1
[4] = system: Staphylococcus aureus; assay: Antibacterial activity against Staphylococcus aureus ATCC 25923; format: functional
[5] = system: Staphylococcus epidermidis; assay: Antibacterial activity against Staphylococcus epidermidis ATCC 12228; format: functional; summary of the method: as §2
[6] = system: BALB/3T3; assay: Antiproliferative activity mouse BALB/3T3 cells; format: cell-based
Summary of the method: (§3)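 IC50 is the concentration giving 50% growth inhibition, reported as mean with SD. HL-60/vinc and LoVo/DX are drug-resistant (MDR) sublines of HL-60 and LoVo. BALB/3T3 is a normal murine embryonic fibroblast line.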

[7] = Antiproliferative activity against human LoVo/DX cells; format: functional, cell-based; summary of the method: as §3
[8] = system: Staphylococcus epidermidis; assay: Antibacterial activity against Staphylococcus epidermidis ATCC 35984; format: functional; summary of the method: as §2
[9] = system: Staphylococcus aureus; assay: Antibacterial activity against Staphylococcus aureus ATCC 29213; format: functional
[10] = system: Staphylococcus aureus; assay: Antibacterial activity against Staphylococcus aureus ATCC 6538; format: functional
[11] = system: HL-60; assay: Resistance index, ratio of IC50 for human HL60/Vinc cells to IC50 for human HL60 cells; format: functional
Summary of the method: (§4)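 Index of resistance is the IC50 in the resistant subline (HL-60/vinc or LoVo/DX) divided by the IC50 in its parental line (HL-60 or LoVo). Each IC50 is the concentration giving 50% growth inhibition. Bands are 0–2 sensitive, 2–10 moderate, above 10 strongly resistant.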

[12] = system: LoVo; assay: Antiproliferative activity against human LoVo cells; format: functional, cell-based; summary of the method: as §3
[13] = system: Staphylococcus epidermidis; assay: Antibacterial activity against methicillin-resistant Staphylococcus epidermidis 461/11; format: functional; summary of the method: as §2
[14] = system: Staphylococcus epidermidis; assay: Antibacterial activity against methicillin-resistant Staphylococcus epidermidis 489/11; format: functional; summary of the method: as §2
[15] = system: HL-60; assay: Antiproliferative activity against human HL60 cells; format: functional, cell-based; summary of the method: as §3
[16] = Antiproliferative activity against human HL60/Vinc cells; format: functional, cell-based; summary of the method: as §3
[17] = system: Staphylococcus epidermidis; assay: Antibacterial activity against methicillin-resistant Staphylococcus epidermidis 488/11; format: functional; summary of the method: as §2
[18] = system: LoVo; assay: Resistance index, ratio of IC50 for human LoVo/DX cells to IC50 for human LoVo cells; format: functional; summary of the method: as §4
[19] = system: Staphylococcus epidermidis; assay: Antibacterial activity against methicillin-resistant Staphylococcus epidermidis 468/11; format: functional; summary of the method: as §2
[20] = Selectivity index, ratio of IC50 for mouse BALB/3T3 cells to IC50 for human HL60/Vinc cells; format: functional; summary of the method: as §1
[21] = system: Staphylococcus epidermidis; assay: Antibacterial activity against methicillin-resistant Staphylococcus epidermidis 460/11; format: functional; summary of the method: as §2
[22] = system: Staphylococcus epidermidis; assay: Antibacterial activity against methicillin-resistant Staphylococcus epidermidis 469/11; format: functional; summary of the method: as §2
[23] = system: Staphylococcus aureus; assay: Antibacterial activity against Staphylococcus aureus NCTC 4163; format: functional
[24] = Selectivity index, ratio of IC50 for mouse BALB/3T3 cells to IC50 for human LoVo/DX cells; format: functional; summary of the method: as §1
[25] = system: Staphylococcus epidermidis; assay: Antibacterial activity against methicillin-resistant Staphylococcus epidermidis 466/11; format: functional; summary of the method: as §2
[26] = system: Staphylococcus epidermidis; assay: Antibacterial activity against methicillin-resistant Staphylococcus epidermidis 470/11; format: functional; summary of the method: as §2
[27] = system: Staphylococcus epidermidis; assay: Antibacterial activity against methicillin-resistant Staphylococcus epidermidis 467/11; format: functional; summary of the method: as §2
[28] = system: BALB/3T3; assay: Antiproliferative activity mouse BALB/3T3 cells up to 100 ug/ml; format: cell-based
[29] = organism: Homo sapiens; assay: Antiproliferative activity against human HL60/Vinc cells up to 100 ug/ml; format: functional, cell-based

Row | SMILES | MIC [2] [µg/mL] | MIC [4] [µg/mL] | MIC [5] [µg/mL] | IC50 [7] [µM] | MIC [8] [µg/mL] | MIC [9] [µg/mL] | MIC [10] [µg/mL] | IC50 [12] [µM] | MIC [13] [µg/mL] | MIC [14] [µg/mL] | IC50 [15] [µM] | MIC [17] [µg/mL] | Ratio IC50 [18] | MIC [19] [µg/mL] | MIC [21] [µg/mL] | MIC [22] [µg/mL] | MIC [23] [µg/mL] | MIC [25] [µg/mL] | MIC [26] [µg/mL] | MIC [27] [µg/mL] | also measured
1 | CC[C@@H](C(=O)[C@@H](C)[C@@H](O)[C@H](C)[C@@H]1O[C@@H]([C@@H](CC)C(=O)NCCCCN)CC[C@@H]1C)[C@H]1O[C@]2(C=C[C@@H](O)[C@]3(CC[C@@](C)([C@H]4CC[C@](O)(CC)[C@H](C)O4)O3)O2)[C@H](C)C[C@@H]1C | 32 (≈ 39 µM) | 32 (≈ 39 µM) | 64 (≈ 77.9 µM) | 12.6 | 32 (≈ 39 µM) | 64 (≈ 77.9 µM) | 32 (≈ 39 µM) | 21.9 | 64 (≈ 77.9 µM) | 32 (≈ 39 µM) | 3.7 | 64 (≈ 77.9 µM) | 0.58 | 32 (≈ 39 µM) | 64 (≈ 77.9 µM) | 64 (≈ 77.9 µM) | 32 (≈ 39 µM) | 64 (≈ 77.9 µM) | 64 (≈ 77.9 µM) | 32 (≈ 39 µM) | Ratio IC50 [1]: 1.6; Ratio IC50 [3]: 9.47; IC50 [6]: 35.1 µM; Ratio IC50 [11]: 6.22; IC50 [16]: 23.1 µM; Ratio IC50 [20]: 1.52; Ratio IC50 [24]: 2.78
2 | CC[C@@H](C(=O)[C@@H](C)[C@@H](O)[C@H](C)[C@@H]1O[C@@H]([C@@H](CC)C(=O)Nc2ccc(-c3ccc(NC(=O)[C@H](CC)[C@H]4CC[C@H](C)[C@H]([C@@H](C)[C@H](O)[C@H](C)C(=O)[C@H](CC)[C@H]5O[C@]6(C=C[C@@H](O)[C@]7(CC[C@@](C)([C@H]8CC[C@](O)(CC)[C@H](C)O8)O7)O6)[C@H](C)C[C@@H]5C)O4)cc3)cc2)CC[C@@H]1C)[C@H]1O[C@]2(C=C[C@@H](O)[C@]3(CC[C@@](C)([C@H]4CC[C@](O)(CC)[C@H](C)O4)O3)O2)[C@H](C)C[C@@H]1C | 32 (≈ 19.4 µM) | 32 (≈ 19.4 µM) | 32 (≈ 19.4 µM) | 3.1 | 32 (≈ 19.4 µM) | 32 (≈ 19.4 µM) | 32 (≈ 19.4 µM) | 8.4 | 32 (≈ 19.4 µM) | 32 (≈ 19.4 µM) | 4.4 | 32 (≈ 19.4 µM) | 0.38 | 32 (≈ 19.4 µM) | 64 (≈ 38.8 µM) | 64 (≈ 38.8 µM) | 16 (≈ 9.7 µM) | 32 (≈ 19.4 µM) | 64 (≈ 38.8 µM) | 16 (≈ 9.7 µM) | Activity [28]: Non-toxic; inhibition [29]: inactive
3 | CC[C@@H](C(=O)[C@@H](C)[C@@H](O)[C@H](C)[C@@H]1O[C@@H]([C@@H](CC)C(=O)O)CC[C@@H]1C)[C@H]1O[C@]2(C=C[C@@H](O)[C@]3(CC[C@@](C)([C@H]4CC[C@](O)(CC)[C@H](C)O4)O3)O2)[C@H](C)C[C@@H]1C [SALINOMYCIN] | 16 (≈ 21.3 µM) | 2 (≈ 2.66 µM) | 2 (≈ 2.66 µM) | 1 | 2 (≈ 2.66 µM) | 4 (≈ 5.33 µM) | 2 (≈ 2.66 µM) | 1.5 | 16 (≈ 21.3 µM) | 16 (≈ 21.3 µM) | 1.2 | 16 (≈ 21.3 µM) | 0.65 | 8 (≈ 10.7 µM) | 16 (≈ 21.3 µM) | 16 (≈ 21.3 µM) | 2 (≈ 2.66 µM) | 8 (≈ 10.7 µM) | 16 (≈ 21.3 µM) | 16 (≈ 21.3 µM) | Ratio IC50 [1]: 16.88; Ratio IC50 [3]: 22.07; IC50 [6]: 25.8 µM; Ratio IC50 [11]: 4.05; IC50 [16]: 4.7 µM; Ratio IC50 [20]: 5.45; Ratio IC50 [24]: 26.08
